Experimental data of several laboratories.
Each line is one published result; the experiments were not run side by side.
Target: RAC-beta serine/threonine-protein kinase (AKT2, Homo sapiens, UniProt P31751)

SMILES	assay	setting	remaining binding [%]
COc1cnc(Nc2cccc(S(N)(=O)=O)c2)nc1N1CCN(c2ccccc2)C(=O)C1	binding, competition with immobilised ligand	1 µM	100
CN(C)c1nccc(-c2cnn3ncccc23)n1	binding	1 µM	100
C[C@@H](c1ccc(-n2cnc3c(N)ncnc32)cc1)N1CCc2nn(C)c(Cc3ccccc3)c2C1=O	binding, competition with immobilised ligand	0.1 µM	99
c1cncc(-c2cccc(Nc3nccc(NC4CCCCC4)n3)c2)c1	binding, competition with immobilised ligand	10 µM	62
CCCOc1ccc([C@H]2[C@H](C(=O)O)[C@@H](c3ccc4c(c3)OCO4)CN2CC(=O)Nc2c(CC)cccc2CC)cc1	cell-free assay, competition with immobilised ligand	1 µM	100
F[C@@H]1CCN(c2nccc(-c3cnn4ncccc34)n2)C1	binding	1 µM	86
O=C(O)[C@H]1[C@H](Cn2nnc3ccccc3c2=O)CC[C@@H]1C(=O)c1ccc(OCCC2CCOCC2)cc1	cell-free assay, competition with immobilised ligand	1 µM	88
O=C(NCCCN1CCOCC1)c1ccc(Nc2ncc(Cl)c(-c3ccc(Cl)s3)n2)cc1	binding, competition with immobilised ligand	1 µM	100
N[C@@H]1CCN(c2nccc(-c3cnn4ncccc34)n2)C1	binding	1 µM	100
CC(=O)N1CCC(c2ccc(C(=O)NC(=N)N)cc2C(F)(F)F)CC1	cell-free assay, competition with immobilised ligand	1 µM	99
O=C(NCCCN1CCOCC1)c1ccc(Nc2nccc(-c3cc4ccccc4s3)n2)cc1	binding, competition with immobilised ligand	1 µM	87
CCC(=O)N[C@@H]1CC[C@H](C(=O)N(C)c2ccc(-c3nc4ccccc4o3)cc2)C1	cell-free assay, competition with immobilised ligand	1 µM	72
N#Cc1ccccc1CSc1nnc2c(n1)[nH]c1ccccc12	binding, competition with immobilised ligand	10 µM	93
N#CC1(c2ccccn2)CCN(Cc2cc(C(=O)N3CCCC3)c(=O)n3ccccc23)CC1	cell-free assay, competition with immobilised ligand	1 µM	84
CN(C)c1ncc(F)c(-c2cnn3ncccc23)n1	binding	1 µM	100
Cc1nc(N2CC[C@@H](O)C2)ncc1-c1cc(C(F)(F)F)cc2[nH]ncc12	binding, competition with immobilised ligand	1 µM	87
C[C@H]1CCN(c2nccc(-c3cnn4ncccc34)n2)C1	binding	1 µM	100
C[C@@H]1CN(c2ccc3ncc(-c4ccc5[nH]nc(C6CC6)c5c4)n3n2)C[C@H](C)O1	binding, competition with immobilised ligand	50 nM	100
COc1cnc(Nc2cccc(S(N)(=O)=O)c2)nc1N1CCN(c2ccccc2)CC1	binding, competition with immobilised ligand	1 µM	94
O=C(c1ccc(Nc2ncc(Cl)c(-c3ccc(Cl)s3)n2)cc1)N1CCC(N2CCCC2)CC1	binding, competition with immobilised ligand	1 µM	89
CN(CCCC(F)(F)F)c1nccc(-c2cnn3ncccc23)n1	binding	1 µM	75
COc1ccc2c(O[C@@H]3C[C@H]4C(=O)N[C@]5(C(=O)O)CC5/C=C\CCCCC[C@H](NC(=O)OC5CCCC5)C(=O)N4C3)cc(-c3csc(NC(=O)C(C)C)n3)nc2c1C (stereo partly drawn)	cell-free assay, competition with immobilised ligand	1 µM	89
Nc1ncc2c(n1)-c1c([nH]c3ccc(C#CC4CC4)cc13)CCCC2	binding, competition with immobilised ligand	1 µM	100
O=C(Nc1c[nH]nc1C(=O)NC1CCNCC1)c1cc(F)cc(F)c1	binding, competition with immobilised ligand	1 µM	87
